Measured values: ChEMBL document CHEMBL4270664 (J Med Chem, 2018)

Legend:
[1] = Cmax in mouse at 3 mg/kg, iv; assay type: ADME, organism-based; design: dose 3 mg/kg, route intravenous; details: in vivo
Outline: (§1)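 Mice were dosed at 3 mg/kg intravenously, with plasma sampled at 6 time points and n = 2 mice per time point.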

[2] = Half life in mouse at 3 mg/kg, iv; assay type: ADME, organism-based; details: in vivo; outline: as §1
[3] = Clearance in mouse at 3 mg/kg, iv; assay type: ADME, organism-based; details: in vivo; outline: as §1
[4] = AUClast in mouse at 3 mg/kg, iv; assay type: ADME, organism-based; design: dose 3 mg/kg, time 0 - last, route intravenous; details: in vivo; outline: as §1
[5] = target: Serine/threonine-protein kinase SIK2 (Homo sapiens, UniProt Q9H0K1); test: Inhibition of N-terminal GST-tagged full length human QIK (1 to 926 end residues) expressed in baculovirus expression system using fluorecence-labeled substrate by MCE assay
Serine/threonine-protein kinase SIK2, sequence (Q9H0K1 whole entry, the tested form may be a part): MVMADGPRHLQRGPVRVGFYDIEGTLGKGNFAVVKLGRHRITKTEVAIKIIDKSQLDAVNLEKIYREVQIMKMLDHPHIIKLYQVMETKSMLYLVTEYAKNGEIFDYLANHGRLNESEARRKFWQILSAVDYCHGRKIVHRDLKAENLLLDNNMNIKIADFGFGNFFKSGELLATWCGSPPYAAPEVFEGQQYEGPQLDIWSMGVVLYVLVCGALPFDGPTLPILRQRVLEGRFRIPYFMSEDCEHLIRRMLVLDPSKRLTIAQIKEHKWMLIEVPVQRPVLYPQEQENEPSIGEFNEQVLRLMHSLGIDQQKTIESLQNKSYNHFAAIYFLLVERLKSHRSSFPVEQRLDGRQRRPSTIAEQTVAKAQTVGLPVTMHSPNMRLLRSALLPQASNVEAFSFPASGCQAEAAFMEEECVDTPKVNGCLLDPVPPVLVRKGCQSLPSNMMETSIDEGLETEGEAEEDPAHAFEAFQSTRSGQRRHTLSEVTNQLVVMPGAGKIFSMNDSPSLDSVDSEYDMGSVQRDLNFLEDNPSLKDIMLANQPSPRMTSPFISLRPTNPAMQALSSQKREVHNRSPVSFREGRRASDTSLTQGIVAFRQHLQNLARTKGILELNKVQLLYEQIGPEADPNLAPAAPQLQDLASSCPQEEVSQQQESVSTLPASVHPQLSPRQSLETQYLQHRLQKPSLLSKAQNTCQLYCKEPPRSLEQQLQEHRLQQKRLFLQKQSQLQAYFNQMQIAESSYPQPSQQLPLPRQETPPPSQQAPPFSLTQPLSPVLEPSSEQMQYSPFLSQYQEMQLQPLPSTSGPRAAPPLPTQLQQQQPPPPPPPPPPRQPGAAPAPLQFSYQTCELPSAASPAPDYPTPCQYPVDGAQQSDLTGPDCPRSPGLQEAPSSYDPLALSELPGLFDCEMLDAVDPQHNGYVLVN

[6] = target: NT-3 growth factor receptor (Homo sapiens, UniProt Q16288); test: Inhibition of N-terminal GST-tagged human TRKC cytoplasmic domain (456 to 825 end residues) expressed in baculovirus expression system using fluorecence-labeled substrate by MCE assay
NT-3 growth factor receptor, sequence (Q16288 whole entry, the tested form may be a part): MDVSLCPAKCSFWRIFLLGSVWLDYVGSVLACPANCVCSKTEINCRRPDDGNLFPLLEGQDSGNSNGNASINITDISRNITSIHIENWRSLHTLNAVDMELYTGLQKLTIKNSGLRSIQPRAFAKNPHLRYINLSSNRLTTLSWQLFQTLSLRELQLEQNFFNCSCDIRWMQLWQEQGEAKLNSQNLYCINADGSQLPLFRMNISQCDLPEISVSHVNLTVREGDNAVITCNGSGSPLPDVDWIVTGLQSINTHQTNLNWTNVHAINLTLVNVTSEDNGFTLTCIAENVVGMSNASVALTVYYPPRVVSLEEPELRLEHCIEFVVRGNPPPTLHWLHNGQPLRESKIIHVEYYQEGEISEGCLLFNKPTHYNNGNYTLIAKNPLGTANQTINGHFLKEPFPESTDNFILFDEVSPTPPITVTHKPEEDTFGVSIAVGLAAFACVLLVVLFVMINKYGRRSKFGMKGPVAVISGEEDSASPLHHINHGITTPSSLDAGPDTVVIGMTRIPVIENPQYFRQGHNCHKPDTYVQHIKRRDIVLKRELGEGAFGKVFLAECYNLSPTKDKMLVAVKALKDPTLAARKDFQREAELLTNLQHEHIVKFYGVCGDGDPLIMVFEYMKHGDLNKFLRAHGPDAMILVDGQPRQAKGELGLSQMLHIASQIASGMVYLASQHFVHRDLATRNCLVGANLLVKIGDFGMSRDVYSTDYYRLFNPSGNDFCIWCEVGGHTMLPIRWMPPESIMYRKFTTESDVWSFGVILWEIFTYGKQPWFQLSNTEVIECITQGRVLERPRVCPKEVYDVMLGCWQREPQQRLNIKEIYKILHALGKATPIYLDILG

[7] = target: Mast/stem cell growth factor receptor Kit (Homo sapiens, UniProt P10721); test: Inhibition of N-terminal GST-tagged human KIT cytoplasmic domain (544 to 976 end residues) expressed in baculovirus expression system using fluorecence-labeled substrate by MCE assay
Mast/stem cell growth factor receptor Kit, sequence (P10721 whole entry, the tested form may be a part): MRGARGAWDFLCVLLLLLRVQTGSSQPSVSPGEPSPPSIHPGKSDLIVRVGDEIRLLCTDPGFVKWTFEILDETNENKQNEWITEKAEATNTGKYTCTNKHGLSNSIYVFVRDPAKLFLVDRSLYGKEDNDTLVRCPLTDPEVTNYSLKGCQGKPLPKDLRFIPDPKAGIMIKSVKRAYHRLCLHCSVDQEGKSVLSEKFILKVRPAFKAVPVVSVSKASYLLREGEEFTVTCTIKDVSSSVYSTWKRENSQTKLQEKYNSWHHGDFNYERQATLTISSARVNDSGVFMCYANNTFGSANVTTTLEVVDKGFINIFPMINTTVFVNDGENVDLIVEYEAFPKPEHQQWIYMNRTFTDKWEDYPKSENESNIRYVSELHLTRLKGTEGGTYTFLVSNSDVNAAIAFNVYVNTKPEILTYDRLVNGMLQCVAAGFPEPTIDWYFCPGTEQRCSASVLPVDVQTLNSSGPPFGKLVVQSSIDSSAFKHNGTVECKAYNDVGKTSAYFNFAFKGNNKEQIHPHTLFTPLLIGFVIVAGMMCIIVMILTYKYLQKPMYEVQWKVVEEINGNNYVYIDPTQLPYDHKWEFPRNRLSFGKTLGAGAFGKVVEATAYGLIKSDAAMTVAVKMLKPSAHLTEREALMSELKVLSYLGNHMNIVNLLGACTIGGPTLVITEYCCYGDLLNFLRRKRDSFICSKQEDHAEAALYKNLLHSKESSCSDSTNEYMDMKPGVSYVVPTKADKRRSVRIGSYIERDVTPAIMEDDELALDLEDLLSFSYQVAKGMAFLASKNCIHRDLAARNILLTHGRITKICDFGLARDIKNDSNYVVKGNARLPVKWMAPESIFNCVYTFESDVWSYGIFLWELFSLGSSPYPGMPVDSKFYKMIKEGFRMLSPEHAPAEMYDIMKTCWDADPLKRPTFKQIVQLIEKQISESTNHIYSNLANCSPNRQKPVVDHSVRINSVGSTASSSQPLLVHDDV

[8] = Half life in mouse at 3 mg/kg, ip; assay type: ADME, organism-based; details: in vivo
Outline: (§2)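 Mice were dosed at 3 mg/kg by oral or intraperitoneal route in an extended PK study. Oral bioavailability was derived against the iv route.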

Mus musculus = species on record: Mus musculus; test: animal or person; details: Mus musculus, 697, ip, 10 min, read-out: INH
[9] = Half life in NSG mouse xenografted with human 697 cells at 30 mg/kg, ip administered as single dose; assay type: ADME, organism-based; details: in vivo
[10] = Cmax in mouse at 3 mg/kg, ip; assay type: ADME, organism-based; design: dose 3 mg/kg, route intraperitoneal; details: in vivo; outline: as §2
[11] = target: High affinity nerve growth factor receptor (Homo sapiens, UniProt P04629); test: Inhibition of N-terminal GST-tagged human TRKA cytoplasmic domain (436 to 790 end residues) expressed in baculovirus expression system using fluorecence-labeled substrate by MCE assay
High affinity nerve growth factor receptor, sequence (P04629 whole entry, the tested form may be a part): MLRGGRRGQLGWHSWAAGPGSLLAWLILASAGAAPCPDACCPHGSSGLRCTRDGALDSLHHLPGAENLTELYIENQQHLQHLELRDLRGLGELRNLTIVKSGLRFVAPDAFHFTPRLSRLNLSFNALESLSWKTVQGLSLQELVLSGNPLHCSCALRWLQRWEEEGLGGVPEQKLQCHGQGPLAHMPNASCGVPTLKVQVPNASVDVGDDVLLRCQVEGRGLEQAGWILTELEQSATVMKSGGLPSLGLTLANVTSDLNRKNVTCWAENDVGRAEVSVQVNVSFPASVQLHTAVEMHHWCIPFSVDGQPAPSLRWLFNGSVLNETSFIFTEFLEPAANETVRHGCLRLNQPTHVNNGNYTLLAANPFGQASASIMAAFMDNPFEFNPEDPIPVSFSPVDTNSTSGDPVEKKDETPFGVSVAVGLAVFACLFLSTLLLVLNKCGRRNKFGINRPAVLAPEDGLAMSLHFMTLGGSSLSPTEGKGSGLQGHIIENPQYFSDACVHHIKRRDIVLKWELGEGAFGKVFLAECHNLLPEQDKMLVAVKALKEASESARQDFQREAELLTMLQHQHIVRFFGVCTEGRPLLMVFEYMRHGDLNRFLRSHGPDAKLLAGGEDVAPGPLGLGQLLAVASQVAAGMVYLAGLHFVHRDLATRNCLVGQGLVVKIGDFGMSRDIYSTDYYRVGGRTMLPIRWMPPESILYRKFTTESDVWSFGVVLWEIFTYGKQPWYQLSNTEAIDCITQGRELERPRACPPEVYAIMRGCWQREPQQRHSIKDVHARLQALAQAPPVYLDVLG

[12] = Oral bioavailability in mouse at 3 mg/kg; assay type: ADME, organism-based; details: in vivo; outline: as §2
[13] = target: T1, NUAK family SNF1-like kinase 1 (Homo sapiens, UniProt O60285); test: Inhibition of N-terminal GST-tagged full length human NuaK1 (1 to 661 end residues) expressed in baculovirus expression system using fluorecence-labeled substrate by MCE assay
T1 sequence (O60285 whole entry): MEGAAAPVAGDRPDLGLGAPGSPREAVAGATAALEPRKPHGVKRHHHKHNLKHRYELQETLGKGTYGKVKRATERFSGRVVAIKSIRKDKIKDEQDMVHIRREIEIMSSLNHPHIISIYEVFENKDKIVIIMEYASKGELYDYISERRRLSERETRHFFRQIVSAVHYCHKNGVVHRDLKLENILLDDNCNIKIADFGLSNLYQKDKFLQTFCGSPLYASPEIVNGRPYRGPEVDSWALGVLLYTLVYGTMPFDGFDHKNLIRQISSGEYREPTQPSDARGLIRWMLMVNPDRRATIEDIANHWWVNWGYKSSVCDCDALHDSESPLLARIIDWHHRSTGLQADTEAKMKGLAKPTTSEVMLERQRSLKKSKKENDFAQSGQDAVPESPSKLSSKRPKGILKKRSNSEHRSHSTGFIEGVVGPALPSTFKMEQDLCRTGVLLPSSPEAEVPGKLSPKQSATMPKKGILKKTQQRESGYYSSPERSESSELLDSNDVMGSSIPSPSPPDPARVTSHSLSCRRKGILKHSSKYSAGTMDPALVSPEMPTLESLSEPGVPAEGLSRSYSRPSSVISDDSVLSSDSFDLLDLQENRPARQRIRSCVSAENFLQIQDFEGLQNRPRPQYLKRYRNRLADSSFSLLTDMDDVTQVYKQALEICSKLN

[14] = target: STE20-like serine/threonine-protein kinase (Homo sapiens, UniProt Q9H2G2); test: Inhibition of N-terminal GST-tagged full length human SLK (1 to 1152 end residues) expressed in baculovirus expression system using fluorecence-labeled substrate by MCE assay
STE20-like serine/threonine-protein kinase, sequence (Q9H2G2 whole entry): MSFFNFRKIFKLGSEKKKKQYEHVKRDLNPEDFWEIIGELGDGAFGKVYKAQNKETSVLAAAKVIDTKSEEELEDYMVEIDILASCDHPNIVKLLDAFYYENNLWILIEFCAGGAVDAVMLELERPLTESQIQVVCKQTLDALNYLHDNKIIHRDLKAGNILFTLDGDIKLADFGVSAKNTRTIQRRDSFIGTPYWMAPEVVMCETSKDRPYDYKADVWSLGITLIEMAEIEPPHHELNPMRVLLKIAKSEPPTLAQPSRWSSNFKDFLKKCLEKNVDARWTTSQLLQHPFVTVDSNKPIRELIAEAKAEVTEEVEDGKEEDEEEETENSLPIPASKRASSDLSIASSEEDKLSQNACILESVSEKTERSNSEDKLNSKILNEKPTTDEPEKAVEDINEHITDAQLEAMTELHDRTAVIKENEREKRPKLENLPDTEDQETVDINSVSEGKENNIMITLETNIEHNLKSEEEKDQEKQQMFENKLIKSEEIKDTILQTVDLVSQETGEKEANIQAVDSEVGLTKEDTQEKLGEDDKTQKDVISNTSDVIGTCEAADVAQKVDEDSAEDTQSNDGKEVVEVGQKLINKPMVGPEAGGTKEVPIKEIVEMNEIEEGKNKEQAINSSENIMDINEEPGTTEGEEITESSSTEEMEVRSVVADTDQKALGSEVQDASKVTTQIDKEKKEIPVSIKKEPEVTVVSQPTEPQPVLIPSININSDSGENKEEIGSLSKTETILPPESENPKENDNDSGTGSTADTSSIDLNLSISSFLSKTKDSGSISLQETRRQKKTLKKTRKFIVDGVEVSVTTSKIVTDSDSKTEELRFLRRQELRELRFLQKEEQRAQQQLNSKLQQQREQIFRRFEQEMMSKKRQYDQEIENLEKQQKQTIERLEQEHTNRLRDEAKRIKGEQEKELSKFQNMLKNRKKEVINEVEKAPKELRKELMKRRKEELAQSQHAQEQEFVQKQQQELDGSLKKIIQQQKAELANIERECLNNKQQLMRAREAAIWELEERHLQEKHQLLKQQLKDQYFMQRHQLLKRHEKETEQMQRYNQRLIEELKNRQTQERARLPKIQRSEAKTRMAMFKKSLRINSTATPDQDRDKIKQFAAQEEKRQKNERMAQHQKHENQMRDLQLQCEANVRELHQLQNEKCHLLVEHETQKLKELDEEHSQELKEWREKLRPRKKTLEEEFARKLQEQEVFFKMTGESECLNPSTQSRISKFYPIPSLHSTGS

[15] = Tmax in NSG mouse xenografted with human 697 cells at 30 mg/kg, ip administered as single dose; assay type: ADME, organism-based; details: in vivo
[16] = Cmax in mouse at 3 mg/kg, po; assay type: ADME, organism-based; design: dose 3 mg/kg, route oral; details: in vivo; outline: as §2
[17] = target: T2, Tyrosine-protein kinase Mer (Homo sapiens) (UniProt Q12866); details: 100 nM
T2 sequence (whole entry): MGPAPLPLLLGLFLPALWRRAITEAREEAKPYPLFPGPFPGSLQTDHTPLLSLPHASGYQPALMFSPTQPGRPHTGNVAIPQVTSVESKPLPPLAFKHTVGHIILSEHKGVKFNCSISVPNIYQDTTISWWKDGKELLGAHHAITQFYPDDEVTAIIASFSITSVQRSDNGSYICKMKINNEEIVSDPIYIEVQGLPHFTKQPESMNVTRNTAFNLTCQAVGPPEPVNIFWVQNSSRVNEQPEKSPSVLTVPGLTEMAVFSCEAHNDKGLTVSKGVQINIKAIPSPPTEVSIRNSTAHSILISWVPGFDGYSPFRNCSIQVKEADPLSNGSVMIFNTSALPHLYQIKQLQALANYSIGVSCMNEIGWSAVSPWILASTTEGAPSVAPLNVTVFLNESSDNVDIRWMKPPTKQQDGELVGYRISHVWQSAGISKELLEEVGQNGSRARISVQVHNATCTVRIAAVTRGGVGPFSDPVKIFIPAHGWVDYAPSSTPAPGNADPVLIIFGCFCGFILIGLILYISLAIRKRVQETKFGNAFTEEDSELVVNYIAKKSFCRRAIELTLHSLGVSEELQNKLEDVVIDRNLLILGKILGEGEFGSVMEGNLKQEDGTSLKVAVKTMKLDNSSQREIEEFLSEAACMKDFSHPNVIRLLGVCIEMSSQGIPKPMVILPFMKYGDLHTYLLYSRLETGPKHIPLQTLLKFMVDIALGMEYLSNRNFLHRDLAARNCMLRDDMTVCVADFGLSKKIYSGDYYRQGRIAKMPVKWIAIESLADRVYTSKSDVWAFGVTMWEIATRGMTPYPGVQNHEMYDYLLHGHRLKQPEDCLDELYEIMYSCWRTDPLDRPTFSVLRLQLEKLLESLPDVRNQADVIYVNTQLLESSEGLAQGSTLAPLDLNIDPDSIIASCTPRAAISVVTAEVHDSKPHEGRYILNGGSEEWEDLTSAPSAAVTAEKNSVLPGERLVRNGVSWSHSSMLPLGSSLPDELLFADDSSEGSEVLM

Structure (SMILES)	Cmax [1] [µM]	half-life [2] [h]	clearance [3] [mL/min/kg]	AUC(0-t) [4] [µM·h]	also measured
CCC[C@H](C)Nc1ncc2c(-c3ccc(CNCCN(CC)CC)cc3)cn([C@H]3CC[C@H](O)CC3)c2n1	1.7	3.65	54	1.2	–
CCC[C@H](C)Nc1ncc2c(-c3ccc(CN4CCCN(C)CC4)cc3)cn([C@H]3CC[C@H](O)CC3)c2n1	5.2	3	29	2.7	IC50 [5]: > 100 nM; IC50 [6]: 8.4 nM; IC50 [7]: > 100 nM; half-life [8]: 1.43 h; inhibition at 30 mg/kg (Mus musculus): 75%; half-life [9]: 3 h; Cmax [10]: 0.6 µM; IC50 [11]: 3.6 nM; bioavailability [12]: 15%; IC50 [13]: > 100 nM; IC50 [14]: 47 nM; Tmax [15]: 5 min; Cmax [16]: 0.061 µM
CCC[C@H](C)Nc1ncc2c(-c3ccc(CN4C5CCC4CC5)cc3)cn([C@H]3CC[C@H](O)CC3)c2n1	0.1	1.8	302	0.28	–
CCC[C@H](C)Nc1ncc2c(-c3ccc(CN4CCOCC4)cc3)cn([C@H]3CC[C@H](O)CC3)c2n1	8.6	1.4	41	2.2	–
CCC[C@H](C)Nc1ncc2c(-c3ccc(S(=O)(=O)N4CCN(C)CC4)cc3F)cn([C@H]3CC[C@H](O)CC3)c2n1	6.5	0.65	50	1.6	–
CCCCNc1ncc2c(-c3ccc(CN4CCN(C)CC4)cc3)cn([C@H]3CC[C@H](O)CC3)c2n1	–	–	–	–	inhibition [17]: 100%
CCC[C@H](C)Nc1ncc2c(-c3cnn(C4CCNCC4)c3)cn([C@H]3CC[C@H](O)CC3)c2n1	13.8	2.1	32	2.8	–
CCC[C@H](C)Nc1ncc2c(-c3ccnc(N4CCNCC4)c3)cn([C@H]3CC[C@H](O)CC3)c2n1	3.5	2.6	55	1.5	–
